From ChEMBL document CHEMBL4270541, “Synthesis and antimicrobial evaluation of amino sugar-based naphthoquinones and isoquinoline-5,8-diones and their halogenated compounds” (Eur J Med Chem, 2018)
Values after ≈ are worked out from the molar mass of the structure shown. Active and inactive are the calls of the source. The calls are words filed in the database; no cut-off is given here.

What was measured:
[1] = system: Escherichia coli; assay: Antimicrobial activity against Escherichia coli; type: functional
[2] = system: Escherichia coli; assay: Bactericidal activity against Escherichia coli; type: functional
[3] = system: Pseudomonas aeruginosa; assay: Ratio of MBC99.9 to MIC for Pseudomonas aeruginosa INCQS 00099 ATCC 27853; type: functional
Outline: (§1)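 MBC/MIC ratio from the 24 h, 37°C microdilution MIC and the agar-plating MBC (99.9% growth inhibition). A ratio ≤2 was classed as bactericidal and ≥4 as bacteriostatic.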

[4] = system: Proteus mirabilis; assay: Antimicrobial activity against Proteus mirabilis INCQS 00095 ATCC 15290 assessed as zone of inhibition at 5 mg/ml after 18 to 24 hrs by disc diffusion method; type: functional; conditions: read-out: IZ
[5] = system: Klebsiella pneumoniae; assay: Antimicrobial activity against Klebsiella pneumoniae INCQS 00083 ATCC 4352 assessed as zone of inhibition at 5 mg/ml after 18 to 24 hrs by disc diffusion method; type: functional; conditions: read-out: IZ
[6] = system: Escherichia coli; assay: Antimicrobial activity against Escherichia coli INCQS 00033 ATCC 25922 assessed as zone of inhibition at 5 mg/ml after 18 to 24 hrs by disc diffusion method; type: functional; conditions: ATCC 25922 INCQS 00033, read-out: IZ
[7] = system: Staphylococcus epidermidis; assay: Antimicrobial activity against Staphylococcus epidermidis INCQS 00016 ATCC 12228 assessed as zone of inhibition at 5 mg/ml after 18 to 24 hrs by disc diffusion method; type: functional; conditions: ATCC 12228 INCQS 00016, read-out: IZ
[8] = system: Staphylococcus aureus; assay: Ratio of MBC99.9 to MIC for Staphylococcus aureus INCQS 00015 ATCC 25923; type: functional; outline: as §1
[9] = system: Staphylococcus simulans; assay: Antimicrobial activity against Staphylococcus simulans INCQS 00254 ATCC 27851 assessed as zone of inhibition at 5 mg/ml after 18 to 24 hrs by disc diffusion method; type: functional; conditions: read-out: IZ
[10] = system: Pseudomonas aeruginosa; assay: Bactericidal activity against Pseudomonas aeruginosa INCQS 00099 ATCC 27853 incubated for 24 hrs followed by transfer of microbial suspension to agar plates and measured after 24 hrs post transfer by resazurin dye-based colorimetric analysis; type: functional; conditions: INCQS 00099 ATCC 27853, 24 h, read-out: MBC99.9
Outline: (§2)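 For MBC, 10 µL from each clear MIC well was plated on agar and incubated 24 h at 37°C. MBC is the minimum concentration inhibiting 99.9% of growth. […] Triplicate.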

[11] = system: Staphylococcus epidermidis; assay: Antimicrobial activity against Staphylococcus epidermidis INCQS 00016 ATCC 12228 after 24 hrs by microdilution assay; type: functional; conditions: ATCC 12228 INCQS 00016, 24 h
[12] = system: Escherichia coli; assay: Bactericidal activity against Escherichia coli INCQS 00033 ATCC 25922 incubated for 24 hrs followed by transfer of microbial suspension to agar plates and measured after 24 hrs post transfer by resazurin dye-based colorimetric analysis; type: functional; conditions: ATCC 25922 INCQS 00033, 24 h, read-out: MBC99.9; outline: as §2
[13] = system: Staphylococcus aureus; assay: Antimicrobial activity against Staphylococcus aureus INCQS 00015 ATCC 25923 assessed as zone of inhibition at 5 mg/ml after 18 to 24 hrs by disc diffusion method; type: functional; conditions: read-out: IZ
[14] = system: Staphylococcus aureus; assay: Bactericidal activity against methicillin-resistant Staphylococcus aureus BMB9393 incubated for 24 hrs followed by transfer of microbial suspension to agar plates and measured after 24 hrs post transfer by resazurin dye-based colorimetric analysis; type: functional; conditions: BMB9393, 24 h, read-out: MBC99.9
Outline: (§3)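 From MIC wells with no visible growth, 10 µL is transferred to agar plates and incubated 24 h at 37°C. MBC is the minimum concentration inhibiting 99.9% of growth. […] Triplicate.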

[15] = system: Escherichia coli; assay: Ratio of MBC99.9 to MIC for Escherichia coli INCQS 00033 ATCC 25922; type: functional, ATCC 25922 INCQS 00033; outline: as §1
[16] = Hemolytic activity against human erythrocytes assessed as hemolysis at 200 ug/ml after 3 hrs by spectrophotometric analysis relative to control; type: ADME, cell-based, Erythrocyte; conditions: read-out: Activity
Outline: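 Erythrocytes collected in citrate tubes, washed three times with PBS pH 7.4 by centrifugation and resuspended in PBS. Incubated with compounds at 200 µg/mL for 3 h at 37°C. Released hemoglobin was read in the supernatant at 545 nm against 1% Triton X-100 (complete lysis) and 1% DMSO (negative control). Below 10% hemolysis was taken as hemocompatible. Three independent experiments.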

[17] = system: Staphylococcus aureus; assay: Antimicrobial activity against methicillin-resistant Staphylococcus aureus BMB9393 after 24 hrs by microdilution assay; type: functional; conditions: BMB9393, 24 h
[18] = system: Pseudomonas aeruginosa; assay: Antimicrobial activity against Pseudomonas aeruginosa INCQS 00099 ATCC 27853 after 24 hrs by microdilution assay; type: functional; conditions: INCQS 00099 ATCC 27853, 24 h
[19] = system: Escherichia coli; assay: Antimicrobial activity against Escherichia coli INCQS 00033 ATCC 25922 after 24 hrs by microdilution assay; type: functional; conditions: ATCC 25922 INCQS 00033, 24 h
[20] = system: Staphylococcus simulans; assay: Bactericidal activity against Staphylococcus simulans INCQS 00254 ATCC 27851 incubated for 24 hrs followed by transfer of microbial suspension to agar plates and measured after 24 hrs post transfer by resazurin dye-based colorimetric analysis; type: functional; conditions: INCQS 00254 ATCC 27851, 24 h, read-out: MBC99.9; outline: as §2
[21] = system: Staphylococcus epidermidis; assay: Ratio of MBC99.9 to MIC for Staphylococcus epidermidis INCQS 00016 ATCC 12228; type: functional, ATCC 12228 INCQS 00016; outline: as §1
[22] = system: Staphylococcus aureus; assay: Bactericidal activity against Staphylococcus aureus INCQS 00015 ATCC 25923 incubated for 24 hrs followed by transfer of microbial suspension to agar plates and measured after 24 hrs post transfer by resazurin dye-based colorimetric analysis; type: functional; conditions: INCQS 00015 ATCC 25923, 24 h, read-out: MBC99.9; outline: as §3
[23] = system: Staphylococcus aureus; assay: Antimicrobial activity against Staphylococcus aureus INCQS 00015 ATCC 25923 after 24 hrs by microdilution assay; type: functional; conditions: INCQS 00015 ATCC 25923, 24 h
[24] = system: Staphylococcus simulans; assay: Antimicrobial activity against Staphylococcus simulans INCQS 00254 ATCC 27851 after 24 hrs by microdilution assay; type: functional; conditions: INCQS 00254 ATCC 27851, 24 h
[25] = system: Staphylococcus epidermidis; assay: Bactericidal activity against Staphylococcus epidermidis INCQS 00016 ATCC 12228 incubated for 24 hrs followed by transfer of microbial suspension to agar plates and measured after 24 hrs post transfer by resazurin dye-based colorimetric analysis; type: functional; conditions: ATCC 12228 INCQS 00016, 24 h, read-out: MBC99.9; outline: as §2
[26] = system: Enterococcus faecalis; assay: Antimicrobial activity against Enterococcus faecalis INCQS 00234 ATCC 29212 assessed as zone of inhibition at 5 mg/ml after 18 to 24 hrs by disc diffusion method; type: functional; conditions: ATCC 29212 INCQS 00234, read-out: IZ
[27] = system: Staphylococcus aureus; assay: Antimicrobial activity against methicillin-resistant Staphylococcus aureus BMB9393 assessed as zone of inhibition at 5 mg/ml after 18 to 24 hrs by disc diffusion method; type: functional; conditions: read-out: IZ
[28] = system: Pseudomonas aeruginosa; assay: Antimicrobial activity against Pseudomonas aeruginosa INCQS 00099 ATCC 27853 assessed as zone of inhibition at 5 mg/ml after 18 to 24 hrs by disc diffusion method; type: functional; conditions: read-out: IZ
[29] = system: Staphylococcus simulans; assay: Ratio of MBC99.9 to MIC for Staphylococcus simulans INCQS 00254 ATCC 27851; type: functional; outline: as §1
[30] = system: Staphylococcus epidermidis; assay: Bactericidal activity against Staphylococcus epidermidis INCQS 00016 ATCC 12228 at 256 ug/ml incubated for 24 hrs followed by transfer of microbial suspension to agar plates and measured after 24 hrs post transfer by resazurin dye-based colorimetric analysis; type: functional, organism-based; conditions: ATCC 12228 INCQS 00016; outline: as §2
[31] = system: Staphylococcus epidermidis; assay: Antimicrobial activity against Staphylococcus epidermidis INCQS 00016 ATCC 12228 at 256 ug/ml after 24 hrs by microdilution assay; type: functional, organism-based; conditions: ATCC 12228 INCQS 00016
[32] = system: Staphylococcus aureus; assay: Ratio of MBC99.9 to MIC for methicillin-resistant Staphylococcus aureus BMB9393; type: functional
Outline: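 MBC (99.9% kill on agar subculture of clear MIC wells, 24 h, 37°C) divided by broth microdilution MIC (24 h, 37°C). Ratio ≤2 taken as bactericidal and ≥4 as bacteriostatic.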

Compound | Ratio [3] | zone of inhibition at 5000 µg/mL [4] [mm] | zone of inhibition at 5000 µg/mL [5] [mm] | zone of inhibition at 5000 µg/mL [6] [mm] | zone of inhibition at 5000 µg/mL [7] [mm] | Ratio [8] | zone of inhibition at 5000 µg/mL [9] [mm] | MBC [10] [µg/mL] | MBC [12] [µg/mL] | zone of inhibition at 5000 µg/mL [13] [mm] | MBC [14] [µg/mL] | Ratio [15] | hemolysis at 3 h, 200 ug/ml [16] [%] | MIC [17] [µg/mL] | MIC [18] [µg/mL] | MIC [19] [µg/mL] | MBC [20] [µg/mL] | MBC [22] [µg/mL] | MIC [23] [µg/mL] | MIC [24] [µg/mL] | also measured
COC(=O)c1c(C)nc(C)c2c1C(=O)C(Br)=C(Nc1ccc(OC)cc1)C2=O | – | – | – | – | – | – | – | – | – | – | – | – | – | – | – | – | – | – | – | – | MIC [1]: 2 to 4 µg/mL (≈ 4.49 to 8.98 µM); MBC [2]: 2 to 4 µg/mL (≈ 4.49 to 8.98 µM)
NC1=CC(=O)c2ccccc2C1=O | 1 | 0 | 0 | 20 | 17 | 1 | 18 | 64 (≈ 370 µM) | 32 (≈ 185 µM) | 15 | 64 (≈ 370 µM) | 1 | 10.1 to 14.4 | 64 (≈ 370 µM) | 64 (≈ 370 µM) | 32 (≈ 185 µM) | 64 (≈ 370 µM) | 64 (≈ 370 µM) | 64 (≈ 370 µM) | 64 (≈ 370 µM) | MIC [11]: 128 µg/mL (≈ 739 µM); Ratio [21]: 1; MBC [25]: 128 µg/mL (≈ 739 µM); zone of inhibition at 5000 µg/mL [26]: 0 mm; zone of inhibition at 5000 µg/mL [27]: 17 mm; zone of inhibition at 5000 µg/mL [28]: 12 mm; Ratio [29]: 1
NC1=C(Cl)C(=O)c2ccccc2C1=O | 1 | 0 | 0 | 10 | 21 | 1 | 14 | 16 (≈ 77.1 µM) | 128 (≈ 617 µM) | 12 | 64 (≈ 308 µM) | 1 | 10.1 to 14.4 | 64 (≈ 308 µM) | 16 (≈ 77.1 µM) | 128 (≈ 617 µM) | 128 (≈ 617 µM) | 64 (≈ 308 µM) | 64 (≈ 308 µM) | 128 (≈ 617 µM) | Activity [30]: inactive; zone of inhibition at 5000 µg/mL [26]: 0 mm; Activity [31]: inactive; zone of inhibition at 5000 µg/mL [27]: 20 mm; zone of inhibition at 5000 µg/mL [28]: 15 mm; Ratio [29]: 1
NC1=C(Br)C(=O)c2ccccc2C1=O | 1 | 0 | 0 | 8 | 12 | 1 | 17 | 32 (≈ 127 µM) | 64 (≈ 254 µM) | 10 | 64 (≈ 254 µM) | 1 | 10.1 to 14.4 | 64 (≈ 254 µM) | 32 (≈ 127 µM) | 64 (≈ 254 µM) | 128 (≈ 508 µM) | 64 (≈ 254 µM) | 64 (≈ 254 µM) | 128 (≈ 508 µM) | MIC [11]: 128 µg/mL (≈ 508 µM); Ratio [32]: 1; Ratio [21]: 1; MBC [25]: 128 µg/mL (≈ 508 µM); zone of inhibition at 5000 µg/mL [26]: 0 mm; zone of inhibition at 5000 µg/mL [27]: 16 mm; zone of inhibition at 5000 µg/mL [28]: 14 mm; Ratio [29]: 1
COC(=O)c1c(CBr)nc(C)c2c1C(=O)C(Br)=C(Nc1ccc(Cl)cc1)C2=O | – | – | – | – | – | – | – | – | – | – | – | – | – | – | – | – | – | – | – | – | MIC [1]: 2 to 4 µg/mL (≈ 3.78 to 7.57 µM); MBC [2]: 2 to 4 µg/mL (≈ 3.78 to 7.57 µM)
